The target of the test is NADPH oxidase 1 (Homo sapiens) (UniProt Q9Y5S8). Put plainly: NOX1 inhibitors in transfected HEK293 cells, late-stage follow-up, orthogonal assay for NOX1 inhibitor project, cell-based, HEK/293, percent inhibition, luminescence (AID 2545). The conditions noted are these: NOX1-transfected HEK293, luminol ROS chemiluminescence; at 100 µM; active compounds read high. The gist of the method: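 System – HEK293 cells expressing Nox1, NoxO1, NoxA1, active Rac1 · Reagent – luminol with horseradish peroxidase · Dosing – one dose, 100 µM nominal · Timing – 2 h compound pre-incubation before luminol · Technique – luminol chemiluminescence of intracellular ROS · Read-out basis – % inhibition of ROS chemiluminescence · Replication – single well per compound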
Chain of NADPH oxidase 1 (Homo sapiens) (Q9Y5S8 whole entry, looked up): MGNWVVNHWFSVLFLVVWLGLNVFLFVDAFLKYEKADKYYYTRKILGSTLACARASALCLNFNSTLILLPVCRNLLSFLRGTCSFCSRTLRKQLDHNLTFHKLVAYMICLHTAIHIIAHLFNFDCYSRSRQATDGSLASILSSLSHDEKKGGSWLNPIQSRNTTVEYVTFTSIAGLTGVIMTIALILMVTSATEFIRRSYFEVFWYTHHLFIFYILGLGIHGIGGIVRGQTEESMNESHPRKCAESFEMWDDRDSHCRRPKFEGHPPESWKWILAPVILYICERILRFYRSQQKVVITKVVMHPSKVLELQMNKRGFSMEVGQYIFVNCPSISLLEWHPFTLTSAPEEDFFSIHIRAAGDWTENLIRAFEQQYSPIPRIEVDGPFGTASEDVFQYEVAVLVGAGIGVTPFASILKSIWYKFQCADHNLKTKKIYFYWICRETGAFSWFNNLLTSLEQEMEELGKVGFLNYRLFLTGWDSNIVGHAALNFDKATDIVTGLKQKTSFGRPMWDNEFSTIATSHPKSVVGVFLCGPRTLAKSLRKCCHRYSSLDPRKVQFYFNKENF

Activity calls are given as the source filed them.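 Rule for the calls: active = inhibition at or above 75%; inactive = inhibition below 75%.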

One may read the inhibition as the drop in the measured response relative to a control, in per cent. On to `FC(F)(F)c1ccc2c(c1)Nc1ccccc1S2`, for which the inhibition was 107%. With `COc1cccc(NC(=S)NNc2ccc([N+](=O)[O-])cc2)c1` the figure was -84% (inactive). For the compound `O=C(Oc1ccccc1N1CCOCC1)c1cccs1`, the inhibition is 40.4% (inactive). `COc1ccccc1NNC(=O)c1cc(C(C)(C)C)nn1Cc1ccccc1`: the inhibition was 63.6% (inactive).

Consider `NS(=O)(=O)c1ccc(NNC(=O)c2c(F)cccc2Cl)cc1`, for which the inhibition was -10.4% (inactive). As for `Cc1noc(C)c1C(=O)Nc1ccc(N2CCOCC2)nc1N1CCOCC1`, the inhibition was -55.4% (inactive). As for `O=c1[nH]c2ccsc2c(=O)n1CCO`, the inhibition was -0.39% (inactive).

As to `CC(C)C(=O)NNc1nc2c(c(=O)n(C)c(=O)n2C)n1Cc1ccc(Cl)cc1`, the inhibition was -18.6% (inactive). `CC1(C)CC(Nc2ccc(Nc3ccccc3)cc2)CC(C)(C)N1`: the inhibition was 104%. With `ON/C=N/c1nnc(C(F)(F)F)s1` the figure was 1.45% (inactive); with `Cn1nc(-c2ccccc2)c(O)c(N=Nc2ccccc2)c1=O`, -55.7% (inactive); with `CC(C)(C)c1csc(NNC(=O)c2ccc(Cl)cc2)n1`, -43.1% (inactive). With `O=C(Oc1ccccc1N1CCCCC1)c1sc2ccccc2c1Cl` the figure was 57.6% (inactive); with `Nc1nc(NCc2c(Cl)cccc2Oc2ccccc2)n[nH]1`, 2.15% (inactive); with `CN(C)c1ccc(/C=N/Nc2c(Cl)cncc2Cl)cc1`, 100%. For the compound `O=C(NNc1c([N+](=O)[O-])cc(C(F)(F)F)cc1[N+](=O)[O-])c1ccco1`, the inhibition is 5.79% (inactive). Turning to `CC(=O)Oc1ccc(OC(C)=O)c2c1[C@@H]1C=C[C@H]2CC1`, the inhibition was 1.35% (inactive). On to `CCOC(=O)C1=C(Nc2ccc(OC(C)=O)cc2)C(=O)N(C(C)(C)C)C1`, for which the inhibition is 2.42% (inactive).

On to `COc1cc2ncnc(NNC(=O)c3cccs3)c2cc1OC`, for which the inhibition was 46.4% (inactive). For `Nc1nc(NCc2ccccc2OC(F)(F)F)n[nH]1`, the inhibition was 26.1% (inactive).

Regarding `Nc1nc(Nc2ccccc2)n[nH]1`, the inhibition was -15.1% (inactive). With `O=c1c(Cl)c2oc3ccccc3nc-2c2ccccc12` the figure was 52% (inactive); with `COc1ccc(Cl)cc1NC(=O)Nc1ccc(N(C)C)cc1`, 100%; with `COCCCNC(=S)NNC(=S)Nc1ccccc1`, 9.5% (inactive). As to `COc1ccc(N(C)CC(=O)O)c(C(=O)O)c1`, the inhibition was -18.5% (inactive). With `COc1cc(-c2nc(-c3ccccc3)c(-c3ccccc3)[nH]2)ccc1O` the figure was 108%; with `CN(C)c1ccc(NC(=O)Nc2ccc(OCc3ccccc3)cc2)cc1`, 121%; with `O=C(N/N=C/c1ccc(O)cc1)N/N=C/c1ccc(O)cc1`, 83.4%. Regarding `COc1cccc(NC(=S)NNC(=S)NC2CC3CCC2C3)c1` (stereo unspecified), the inhibition was 106%. `Nc1nc(NCc2ccccn2)n[nH]1`: the inhibition is 24.8% (inactive).

In the case of `Cc1cc(Cl)ccc1NC(=S)NNC(=S)Nc1ccc(F)cc1`, the inhibition is 99.9%.

Consider `Cc1nc(C(F)(F)F)c(C(=O)NNc2ncc(C(F)(F)F)cc2Cl)s1`, for which the inhibition is 49.4% (inactive). As for `Cn1cnc(S(=O)(=O)Nc2ccc(N3CCCCC3)cc2)c1`, the inhibition was 58.9% (inactive). On to `O=c1[nH]nc(N2CCSCC2)[nH]1`, for which the inhibition is -55.4% (inactive). With `c1ccc2c(c1)Nc1nc3ccccc3nc1N2` the figure was 79.5%; with `S=C(NNc1nccc(-c2cccnc2)n1)Nc1ccccc1`, -62.4% (inactive). With `COc1ccc(OC(=O)c2ccc3ncccc3c2)cc1` the figure was -50.4% (inactive); with `Cc1cc(S(=O)(=O)NNc2ncnc3c2cnn3C)c(C)cc1Cl`, -0.65% (inactive); with `O=C(NNc1c([N+](=O)[O-])cc(C(F)(F)F)cc1[N+](=O)[O-])c1ccccc1-n1cccc1`, 54.6% (inactive). With `Cc1cc(Br)c(NC(=S)NNc2ccccc2)c(Br)c1` the figure was 5.12% (inactive); with `Cc1cc(C(=O)NNc2cc(Cl)ccc2Cl)no1`, -23.5% (inactive).

The record behind these values is PubChem BioAssay AID2545 (The Scripps Research Institute Molecular Screening Center, 2010).
